Results as given in ChEMBL document CHEMBL4385646, “Structural development of 1H-pyrazolo-[3,4-b]pyridine-4-carboxylic acid derivatives as human peroxisome proliferator-activated receptor alpha (PPARα)-selective agonists” (Bioorg Med Chem Lett, 2019).
Activity calls are given as the source filed them. The calls are words filed in the database; no cut-off is given here.

Legend:
[1] = target: T1, Peroxisome proliferator-activated receptor alpha (Homo sapiens) (UniProt Q07869); assay: Transactivation of human GAL4-fused PPARalpha LBD expressed in human HepG2 cells at 1 uM after 24 hrs by dual renilla-luciferase reporter gene assay relative to fenofibrate; assay type: cell-based
T1 sequence (whole entry): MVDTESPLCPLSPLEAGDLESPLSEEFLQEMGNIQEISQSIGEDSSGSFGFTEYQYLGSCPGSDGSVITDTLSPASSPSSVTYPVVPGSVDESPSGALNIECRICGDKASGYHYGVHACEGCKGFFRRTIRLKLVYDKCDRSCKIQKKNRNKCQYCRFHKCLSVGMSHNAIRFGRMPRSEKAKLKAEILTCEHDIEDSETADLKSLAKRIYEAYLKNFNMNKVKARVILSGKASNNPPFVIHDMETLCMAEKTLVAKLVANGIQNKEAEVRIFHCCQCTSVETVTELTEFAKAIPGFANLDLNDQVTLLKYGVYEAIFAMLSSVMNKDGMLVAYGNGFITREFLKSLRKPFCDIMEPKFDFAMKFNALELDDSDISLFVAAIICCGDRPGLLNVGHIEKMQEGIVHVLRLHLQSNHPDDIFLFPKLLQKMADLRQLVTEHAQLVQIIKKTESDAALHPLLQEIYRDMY
Outline: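 HepG2 cells cotransfected with 4xUAS-tk-luc and pBIND-hPPARα. Cells treated 24 h with compound at 1 μM final; fenofibrate 10 μM served as reference and 0.1% DMSO as vehicle. Read-out by reporter gene luciferase assay.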

[2] = target: T2, Peroxisome proliferator-activated receptor alpha (Homo sapiens, UniProt Q07869); assay: Transactivation of human GAL4-fused PPARalpha LBD expressed in human HepG2 cells after 24 hrs by renilla luciferase reporter gene assay; assay type: cell-based
T2 sequence (Q07869 whole entry): T1 sequence (whole entry)

[3] = target: Peroxisome proliferator-activated receptor alpha (Homo sapiens) (UniProt Q07869); assay: Displacement of fluormone pan-PPAR green from GST-tagged human PPARalpha ligand binding domain after 3 hrs by TR-FRET assay
[4] = target: T1, Peroxisome proliferator-activated receptor alpha (Homo sapiens); assay: Transactivation of human […] PPARalpha LBD expressed in human HepG2 cells at 1 uM by renilla luciferase reporter gene assay relative to control; assay type: cell-based
[5] = Solubility of the compound in pH 7.4 PBS at 100 uM incubated for 10 mins under shaking condition by HPLC analysis; assay type: physicochemical
Outline: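 Aqueous solubility determined in PBS, pH 7.4; reported in μM.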

[6] = Apparent permeability from apical to basolateral side in human Caco2 cells at 25 uM measured up to 2 hrs by LC/MS/MS analysis; assay type: ADME, cell-based; conditions: Caco-2
Outline: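 Caco-2 monolayers; permeability measured apical-to-basolateral (A–B) at 25 μM compound, reported as ×10⁻⁶ cm/s.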

[7] = Protein binding in human plasma at 20 uM after 5 hrs by LC/MS/MS analysis; assay type: ADME, cell-free; conditions: 5 h, 20 µM
Outline: (§1)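 Compound at 20 μM incubated with plasma at 37°C for 5 h; percent bound to protein determined. Final DMSO 0.2%.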

[8] = Protein binding in rat plasma at 20 uM after 5 hrs by LC/MS/MS analysis; assay type: ADME, cell-free; conditions: 5 h, 20 µM; outline: as §1
[9] = Metabolic stability in human liver microsomes assessed as parent compound remaining at 0.5 uM after 60 mins in presence of NADPH by LC/MS/MS analysis; assay type: ADME, Microsome; conditions: microsomes, 1 h, 0.5 µM
Outline: (§2)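 Compound at 0.5 μM incubated with liver microsomes at 37°C for 1 h; result given as percent remaining. Final DMSO 0.2%.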

[10] = Metabolic stability in rat liver microsomes assessed as parent compound remaining at 0.5 uM after 60 mins in presence of NADPH by LC/MS/MS analysis; assay type: ADME, Microsome; conditions: microsomes, 1 h, 0.5 µM; outline: as §2

| activation relative to fenofibrate [1] | EC50 [2] | SMILES | also measured |
| --- | --- | --- | --- |
| 24.6 | – | Cc1cc(C(=O)O)c2c(C3CC3)nn(-c3ccc(Cl)cc3)c2n1 | – |
| 1.53 | – | CCC(Cc1cc(C)nc2c1c(C(C)C)nn2-c1ccc(F)cc1)C(=O)O (stereo not drawn) | – |
| 16.2 | – | CCc1cc(C(=O)O)c2c(C(C)C)nn(-c3ccc(Cl)cn3)c2n1 | – |
| 114 | > 2740 nM | CC(C)c1nn(-c2ccc(Cl)cc2)c2nc(C3CC3)cc(C(=O)O)c12 | – |
| 88.3 | – | O=C(O)c1cc(C2CC2)nc2c1c(C1CCC1)nn2-c1ccc(Cl)cc1 | – |
| 183 | > 3570 nM | CCC(CC)c1nn(-c2ccc(Cl)cc2)c2nc(C)cc(C(=O)O)c12 | – |
| 51 | – | Cc1cc(C(=O)O)c2c(C(C)C)nn(-c3ccc(Cl)c(Cl)c3)c2n1 | – |
| 200 | – | CC(C)(Sc1ccc(CCN(CCCCC2CCCCC2)C(=O)NC2CCCCC2)cc1)C(=O)O | – |
| 26 | – | Cc1cc(C(=O)O)c2c(C(C)C)nn(-c3ccc(C(F)(F)F)cc3)c2n1 | – |
| 251 | 1230 nM | CCc1cc(C(=O)O)c2c(C(C)C)nn(-c3ccc(Br)cc3)c2n1 | – |
| 6.21 | – | CC(C)c1nn(-c2ccc(F)cc2)c2ncc(C(=O)O)c(Cl)c12 | – |
| 76.8 | – | O=C(O)c1cc(C2CC2)nc2c1c(C1CCCC1)nn2-c1ccc(Cl)cc1 | – |
| 176 | 680 nM | CCC(C)c1nn(-c2ccc(Cl)cc2)c2nc(C)cc(C(=O)O)c12 (stereo not drawn) | – |
| 13.6 | – | Cc1cc(C(=O)O)c2c(C)nn(-c3ccccc3)c2n1 | – |
| 2.26 | – | Cc1cc(C(=O)O)c2c(C(C)(C)C)nn(-c3ccc(Cl)cc3)c2n1 | inhibition [3]: inactive |
| 96.7 | – | Cc1cc(C(=O)O)c2c(C(C)C)nn(-c3cccc(Cl)c3)c2n1 | – |
| 79.2 | 2060 nM | Cc1cc(C(=O)O)c2c(C(C)C)nn(-c3ccc(F)cc3)c2n1 | – |
| 196 | 1390 nM | CCc1cc(C(=O)O)c2c(C(C)C)nn(-c3ccc(Cl)cc3)c2n1 | – |

| activation relative to fenofibrate [1] | EC50 [2] | SMILES | also measured |
| --- | --- | --- | --- |
| 111 | 2410 nM | Cc1cc(C(=O)O)c2c(C(C)C)nn(-c3ccc(I)cc3)c2n1 | – |
| 224 | 460 nM | CCC(C)c1nn(-c2ccc(Cl)cc2)c2nc(C3CC3)cc(C(=O)O)c12 (stereo not drawn) | – |
| 250 | 1530 nM | CCc1cc(C(=O)O)c2c(C(CC)CC)nn(-c3ccc(F)cc3)c2n1 | – |
| – | – | CC(C)c1nn(-c2ccc(F)cc2)c2nc(C3CC3)cc(C(=O)O)c12 | fold change (FC) [4]: 151 |
| 78.2 | – | CCc1cc(C(=O)O)c2c(C3CCCC3)nn(-c3ccc(Cl)cc3)c2n1 | – |
| 111 | 1760 nM | CCc1cc(C(=O)O)c2c(C(C)C)nn(-c3ccc(I)cc3)c2n1 | – |
| 243 | 1800 nM | CC(C)c1nn(-c2ccc(Cl)cc2)c2nc(-c3ccccc3)cc(C(=O)O)c12 | – |
| 213 | 1240 nM | CCc1cc(C(=O)O)c2c(C(CC)CC)nn(-c3ccc(Cl)cc3)c2n1 | – |
| 163 | > 1340 nM | CC(C)c1nn(-c2cccc(Cl)c2)c2nc(C3CC3)cc(C(=O)O)c12 | – |
| – | – | Cc1cc(C(=O)[O-])c2c(C(C)C)nn(-c3ccc(Cl)cc3)c2n1.[Na+] | solubility at 10 min, 100 µM [5]: > 95 µM; Papp A→B at 2 h, 25 µM [6]: 22.5 ×10⁻⁶ cm/s; PPB [7]: 99.7%; PPB [8]: 98.9%; Stability [9]: 91%; Stability [10]: 92% |
| 85.2 | > 4010 nM | Cc1cc(C(=O)O)c2c(C(C)C)nn(-c3ccc(Br)cc3)c2n1 | – |
| 199 | 1980 nM | CC(C)c1nn(-c2ccc(Br)cc2)c2nc(C3CC3)cc(C(=O)O)c12 | – |
| 205 | 1450 nM | CCC(CC)c1nn(-c2ccc(F)cc2)c2nc(C)cc(C(=O)O)c12 | – |
| 47.4 | – | Cc1cc(C(=O)O)c2c(C(C)C)nn(-c3cccc(OCc4ccccc4)c3)c2n1 | – |
| 5.75 | – | Cc1cc(C(=O)O)c2c(C(C)(C)C)nn(-c3cccc(Cl)c3)c2n1 | – |
| 192 | > 2270 nM | CCc1cc(C(=O)O)c2c(C(C)C)nn(-c3cccc(Cl)c3)c2n1 | – |
| 64.8 | – | Cc1cc(C(=O)O)c2c(C3CCCC3)nn(-c3ccc(Cl)cc3)c2n1 | – |
